Data published in ChEMBL document CHEMBL1133107, “3-(Hydroxymethyl)-bearing phosphatidylinositol ether lipid analogues and carbonate surrogates block PI3-K, Akt, and cancer cell growth” (J Med Chem, 2000).

Legend:
HT-29 = test: Tested in vitro for their inhibitory activity against HT-29 (colon) cell line; assay type: functional, cell-based; settings: Homo sapiens
In short: (§1)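 Cells were seeded at 30 000 per well in DMEM with 10% FBS, and drugs were added 16 h later. Growth continued for 3 days in DMEM/10% FBS with or without a range of drug concentrations. Cells were then counted on a hemocytometer to give growth-inhibition IC50.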

HeLa = test: Tested in vitro for their inhibitory activity against Hela(cervical) cell line; assay type: functional, cell-based; settings: Homo sapiens; in short: as §1
PC-3 = test: Tested in vitro for their inhibitory activity against PC-3(prostate) cell line.; assay type: functional, cell-based; settings: Homo sapiens; in short: as §1
[1] = Inhibition of murine p100/p85 PI3-K (phosphatidylinositol 3-kinase); parameters: species or system Mus musculus
[2] = biological target: Serine/threonine-protein kinase AKT (Homo sapiens, UniProt P31751+Q9Y243+P31749); test: Inhibition of Akt (proto-oncogenic serine/threonine PKB) kinase; assay type: protein assay
MCF7 = test: Tested in vitro for their inhibitory activity against MCF-7(breast) cell line; assay type: functional, cell-based; settings: Homo sapiens; in short: as §1

| Compound | IC50 (HT-29) | IC50 (HeLa) | IC50 (PC-3) | IC50 [1] | IC50 [2] | IC50 (MCF7) |
| --- | --- | --- | --- | --- | --- | --- |
| CCCCCCCCCCCCCCCCCCOC[C@H](COC(=O)O[C@@H]1[C@H](O)[C@H](CO)[C@@H](O)[C@H](O)[C@@H]1O)OC | 10 µM | 2.5 µM | 2 µM | 83 µM | 5 µM | 1.2 µM |
| CCCCCCCCCCCCCCCCCCOC[C@H](COP(=O)(O)O[C@@H]1[C@H](O)[C@H](CO)[C@@H](O)[C@H](O)[C@@H]1O)OC | 4.5 µM | 1 µM | 4 µM | 31 µM | 7.8 µM | 5 µM |
| CCCCCCCCCCCCCCCCCCOC[C@H](COC(=O)O[C@H]1[C@@H](O)[C@@H](O)[C@H](O)C[C@H]1O)OC | 2.5 µM | 30 µM | 7 µM | 15.5 µM | 12.5 µM | 12 µM |
| CCCCCCCCCCCCCCCCCCOC[C@H](COP(=O)(O)O[C@@H]1[C@H](O)[C@@H](CO)[C@@H](O)[C@H](O)[C@@H]1O)OC | 7.5 µM | 7.5 µM | 2 µM | 18.5 µM | 9.1 µM | 2 µM |
| CCCCCCCCCCCCCCCCCCOC[C@H](COP(=O)(O)O[C@H]1[C@@H](O)[C@@H](O)[C@H](O)C[C@H]1O)OC |  | 7 µM |  | 14.8 µM |  | 7.2 µM |
| CCCCCCCCCCCCCCCCCCOC[C@H](COC(=O)O[C@@H]1[C@H](O)[C@@H](CO)[C@@H](O)[C@H](O)[C@@H]1O)OC | 12 µM | > 20 µM | 10 µM | 21.3 µM | 32 µM | 12.5 µM |
